Laboratory results: ChEMBL document CHEMBL4368867 (Medchemcomm, 2018)

Columns and labels:
Homo sapiens [1] = species on record: Homo sapiens; assay: Selectivity ratio of IC50 for human erythrocyte carbonic anhydrase-1 to IC50 for human carbonic anhydrase-9
Summary of the method: (§1)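 Ratio of the CA I or CA II IC50 to the CA IX IC50. hCA IX was purified recombinant protein; CA I and CA II were commercial. Enzyme levels were 50 ng µL−1 for CA I, 1 ng µL−1 for CA II and 3 ng µL−1 for CA IX. Inhibitor in DMSO was preincubated with enzyme for 15 min. Activity was read as stopped-flow CO2 hydration or initial 4-nitrophenyl acetate hydrolysis rates. Triplicates per concentration, mean reported.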

Carbonic anhydrase 2 = Carbonic anhydrase 2 (Homo sapiens, UniProt P00918); assay: Inhibition of recombinant human carbonic anhydrase-2 expressed in Escherichia coli incubated for 15 mins prior to testing by stopped-flow CO2 hydration assay
Homo sapiens [2] = species on record: Homo sapiens; assay: Selectivity ratio of IC50 for recombinant human carbonic anhydrase-2 expressed in Escherichia coli to IC50 for human carbonic anhydrase-9; summary of the method: as §1
Carbonic anhydrase 1 = Carbonic anhydrase 1 (Homo sapiens, UniProt P00915); assay: Inhibition of human erythrocyte carbonic anhydrase-1 incubated for 15 mins prior to testing by stopped-flow CO2 hydration assay
Carbonic anhydrase 9 = Carbonic anhydrase 9 (Homo sapiens, UniProt Q16790); assay: Inhibition of human carbonic anhydrase-9 incubated for 15 mins prior to testing by stopped-flow CO2 hydration assay

Sequence of Carbonic anhydrase 1 (P00915 whole entry): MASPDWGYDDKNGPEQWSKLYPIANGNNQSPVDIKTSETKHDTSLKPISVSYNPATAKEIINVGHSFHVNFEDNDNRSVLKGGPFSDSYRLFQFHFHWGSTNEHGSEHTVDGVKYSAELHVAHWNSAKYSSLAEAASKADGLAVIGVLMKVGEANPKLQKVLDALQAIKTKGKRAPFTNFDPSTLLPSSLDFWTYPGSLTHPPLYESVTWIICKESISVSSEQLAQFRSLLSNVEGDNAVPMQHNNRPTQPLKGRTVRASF

Compound	Ratio IC50 (Homo sapiens [1])	IC50 (Carbonic anhydrase 2)	Ratio IC50 (Homo sapiens [2])	IC50 (Carbonic anhydrase 1)	IC50 (Carbonic anhydrase 9)
NS(=O)(=O)c1ccc(NC(=S)NC(=O)c2ccccc2Cl)cc1	193	0.0229 µM	6.68	0.661 µM	0.00342 µM
NS(=O)(=O)c1ccc(NC(=S)NC(=O)c2ccc(Cl)cc2)cc1	102	0.0129 µM	3.13	0.423 µM	0.00414 µM
NS(=O)(=O)c1ccc(NC(=S)NC(=O)c2ccc(Cl)cc2Cl)cc1	5270	0.0118 µM	98.5	0.632 µM	0.00012 µM
NS(=O)(=O)c1cccc(NC(=S)NC(=O)c2ccc([N+](=O)[O-])cc2)c1		0.142 µM		0.0605 µM	> 0.104 µM
NS(=O)(=O)c1cccc(NC(=S)NC(=O)c2ccc(Cl)cc2)c1	36.5	0.24 µM	5.67	1.54 µM	0.0422 µM
COc1ccc(C(=O)NC(=S)Nc2cccc(S(N)(=O)=O)c2)cc1	26.1	0.908 µM	35.6	0.665 µM	0.0255 µM
COc1ccccc1C(=O)NC(=S)Nc1ccc(S(N)(=O)=O)cc1	889	0.00209 µM	6.97	0.267 µM	0.0003 µM

More lines, in order of falling IC50 (Carbonic anhydrase 2), values ahead:

Ratio IC50 (Homo sapiens [1])	IC50 (Carbonic anhydrase 2)	Ratio IC50 (Homo sapiens [2])	IC50 (Carbonic anhydrase 1)	IC50 (Carbonic anhydrase 9)	Compound
304	0.95 µM	215	1.34 µM	0.00442 µM	NS(=O)(=O)c1cccc(NC(=S)NC(=O)c2ccc(Cl)cc2Cl)c1
1050	0.749 µM	1560	0.504 µM	0.00048 µM	NS(=O)(=O)c1ccc(NC(=S)NC(=O)c2ccc([N+](=O)[O-])cc2)cc1
40.7	0.277 µM	14.6	0.773 µM	0.019 µM	NS(=O)(=O)c1cccc(NC(=S)NC(=O)c2ccccc2Cl)c1
33.7	0.167 µM	6.47	0.867 µM	0.0257 µM	NS(=O)(=O)c1cccc(NC(=S)NC(=O)c2ccccc2)c1
1480	0.0256 µM	54.4	0.694 µM	0.00047 µM	COc1ccc(C(=O)NC(=S)Nc2ccc(S(N)(=O)=O)cc2)cc1
0.82	0.0207 µM	0.38	0.0444 µM	0.0543 µM	COc1ccccc1C(=O)NC(=S)Nc1cccc(S(N)(=O)=O)c1
